# Screening data (PubChem)
# Ecoli rRNA inh: selective bacterial rRNA inhibition in E. coli | E. coli WT GFP vs humanized-ribosome RFP mutants, fluorescence, 24 h; hits give low values; DMSO median 0, no signal -100 | GFP signal change (wild-type ribosome), % (no concentration beside the values) | 1.6% of 350,000 active | AID 720706;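 active means significant combined selectivity score with lowered wild-type GFP, culture density cut under 30%, mutant RFP and density less affected; inactive means any of these conditions unmet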
# FN deposit inh: fibronectin deposition inhibition; 0.086% of 350,000 active; inhibition, % at 12.6 µM; AH1F fibroblasts, Alexa488-fibronectin deposition fluorescence, overnight; AID 743247;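 active means mean inhibition across replicates of 30% or more, regardless of how many single replicates reach that level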;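 further: positive control wells lacked labelled fibronectin entirely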
#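 Material: AH1F fibroblast monolayer depositing Alexa488-labelled fibronectin into matrix | Input: 10000 AH1F cells/well | Medium: DMEM plus 2% serum, read in PBS | Reagent: Alexa488-fibronectin, 24 nM final in well | Compound dosing: One dose per compound, pinned | Schedule: 1 h adhesion, overnight exposure | Measured by: Fluorescence at 485 nm excitation, 525 nm emission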
# PvdQ inh: blocks Pseudomonas aeruginosa PvdQ acylase activity | purified PvdQ acylase, fluorescence plate reader | inhibition, % at 10 µM | 0.063% of 340,000 active | AID 488965; in the data active means inhibition above about 30%, passing the limit was not always enough;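 further: 0% = vehicle neutral wells and 100% = reference inhibitor wells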
# Env fusion inh: blocks HIV Env-driven cell-cell fusion | HeLa-JRFL Env/CEM21 cell fusion, luciferase | AID 651610 | 1.1% of 360,000 active | inhibition, % at 12.3 µM;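 active means mean replicate inhibition score of at least 50 and every replicate individually at or above 50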;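 further: 0% = plate neutral controls and 100% = maraviroc near 300 nM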
# PDI inh: inhibitors of human protein disulfide isomerase. P07237. PDI insulin aggregation turbidity, A650, 90 min. inhibition, % at 10 µM. 0.052% of 350,000 active. AID 588391;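 active means mean inhibition across replicates of 30% or more, whatever share of single replicates reach that level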
# Target sequence (P07237 whole entry, looked up): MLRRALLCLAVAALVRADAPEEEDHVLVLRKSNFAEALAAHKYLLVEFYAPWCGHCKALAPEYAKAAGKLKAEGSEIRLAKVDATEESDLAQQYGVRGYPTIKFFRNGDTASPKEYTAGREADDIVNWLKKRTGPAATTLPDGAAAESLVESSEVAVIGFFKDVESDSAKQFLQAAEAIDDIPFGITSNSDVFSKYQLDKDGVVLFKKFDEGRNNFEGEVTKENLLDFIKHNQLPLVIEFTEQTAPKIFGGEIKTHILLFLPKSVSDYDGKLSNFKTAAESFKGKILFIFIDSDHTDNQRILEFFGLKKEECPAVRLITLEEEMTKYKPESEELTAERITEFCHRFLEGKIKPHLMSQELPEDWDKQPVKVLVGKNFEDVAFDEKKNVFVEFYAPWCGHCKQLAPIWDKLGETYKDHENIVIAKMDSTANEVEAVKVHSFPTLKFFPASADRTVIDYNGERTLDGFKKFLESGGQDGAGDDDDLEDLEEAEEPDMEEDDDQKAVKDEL
# ERp5 inh: inhibitors of human ERp5. Q15084. ERp5 insulin aggregation, absorbance 650 nm, 90 min. inhibition, % at 9.99 µM. 0.05% of 350,000 active;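 active means mean replicate inhibition above about 25%, with every replicate also reaching it, limit read from the data, passing the limit was not always enough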
# * marks the source's active call; other numbers are inactive results; . = no result given; [ ] = another dose, or the depositor's remark. Only some compounds are listed: those with a hit (about 2.2% of all), similar ones and a draw of the others.
SMILES,Ecoli rRNA inh,FN deposit inh,PvdQ inh,Env fusion inh,PDI inh,ERp5 inh
C[C@@H]1CN([C@@H](C)CO)C(=O)c2cccc(NS(=O)(=O)c3ccc(F)cc3)c2O[C@H]1CN(C)C(=O)Nc1cccc2ccccc12,-10.7,7.2,.,.,.,.
CCCCCCCCN1C(=O)[C@H](CC(=O)NCc2ccc(OC)c(OC)c2)C[C@@]2(C(=O)OCC)CCCC=C12,3.4,2.4,.,69.7*,.,2.0
C#CC(=O)N(c1ccc(OC)c(OC)c1)C(C(=O)NC1CCCC1)c1cccs1 (configuration not stated),-27.5*,.,1.3,.,6.1,-8.4
O=C(N[C@H]1CC[C@@H](CCn2cc(Cc3ccccc3)nn2)O[C@@H]1CO)c1ccccn1,0.4,2.5,.,-33.6[16.7 µM],.,2.4
CCOC(=O)C1=C(C)N(C[C@@H]2CC[C@@H](Cc3ccc(-c4ccccc4)cc3)O2)C(=O)NC1c1cccc2ccccc12 (some centres not stated),21.9,.,6.3,16.8,-5.9,-1.9
C[C@H]1CCCCO[C@@H](CN(C)C(=O)C2CCCCC2)[C@@H](C)CN([C@@H](C)CO)C(=O)c2cc(NC(=O)Nc3ccccc3)ccc2O1,2.5,-2.0,.,63.7*[16.7 µM],.,2.7
Nc1cc2c(cc1Br)[nH]c(=O)c1ccccc12,-13.4,-4.3,-6.9,82.9*,-75.6,-3.0
Cn1nnnc1Sc1ncnc2scc(-c3ccc(C(F)(F)F)cc3)c12,-10.8,19.2,-11.2,-32.7,4.5,-1.8
CN1c2ccc(C3=CCCCC3)cc2[C@H]2[C@H](CCN2C(=O)C2CC2)[C@@H]1CO,.,.,.,97.8*[16.7 µM],.,-2.5
CC(C)NC(=S)N/N=C/c1ccccc1[N+](=O)[O-],12.1,-1.7,-1.4,8.6,-0.6,-0.1
CCOC(=O)C1CCN(c2c(NCCCN(C)C3CCCCC3)c(=O)c2=O)CC1,4.4,-0.4,-1.7,1.3,34.3*,-1.0
C[C@@H]1CN([C@H](C)CO)C(=O)c2cc(/C=C/c3ccccc3)cnc2O[C@@H]1CN(C)C,3.8,14.5,.,-9.6[16.7 µM],.,3.3
CCOC(=O)c1cc(CC)sc1NC(=O)CCC(=O)O,.,.,5.8,.,-5.7,.
CCOC(=O)C1=C[C@@H](C(C)(C)C)N(S(=O)(=O)c2ccc([N+](=O)[O-])cc2)[C@H]1c1cccc(Cl)c1,19.8,-7.9,.,70.9*,.,1.3
COc1ccc(NC(=O)C(C)SCc2ccccc2)cc1OC (configuration not stated),-0.6,-4.1,-10.8,.,15.2,1.4
O=C1Nc2ccc(F)cc2C12Nc1ccccc1-c1nnc(SCc3ccccc3)nc1O2 (configuration not stated),-17.1*,.,-0.8,.,-2.4,3.1
Cc1noc(C)c1NC(=O)N(C)C[C@@H]1Oc2ccc(NS(=O)(=O)c3c(C)noc3C)cc2C(=O)N([C@@H](C)CO)C[C@H]1C,0.7,.,.,-12.5[16.7 µM],.,.
Cc1ccc(SCC(=O)Nc2ccc(S(=O)(=O)Nc3nccs3)cc2)cc1,-37.1*,0.7,-2.5,.,7.4,-5.7
CC(=O)Nc1ccccc1OCc1nnc(-c2ccc(Cl)cc2)o1,-23.1,10.2,-5.8,-14.0,-8.0,-2.7
CC(C)Oc1ccccc1/C=N/NC(=O)c1ccc(F)cc1,.,5.7,9.2,-54.4,-10.0,.
O=C(COc1ccc(-n2cnnn2)cc1)Nc1ccc(F)c(F)c1,9.4,5.9,-12.6,73.7*,0.5,1.9
Cc1ccc(C(=O)N2CCN(c3ccc(NC(=O)c4cc(C)cc(C)c4)cc3)CC2)cc1,5.1,2.6,-9.7,6.4,3.5,3.2
Cc1ccc(-c2[nH]ncc2CNCCc2cnn(-c3ccccc3)c2)cc1C,-4.0,-5.9,-6.3,66.4*,1.5,-3.0
CCN1C[C@@H]2[C@@H]3C(=O)N(Cc4ccccc4)C(=O)[C@@H]3[C@](CC)(C1=O)N2C(=O)c1ccc(C(C)(C)C)cc1,.,1.2,-1.1,68.2*,5.1,.
C[C@@H]1CN([C@H](C)CO)C(=O)c2cc(NS(=O)(=O)c3cccs3)ccc2O[C@@H]1CN(C)S(=O)(=O)c1cccs1,-1.9,.,.,-31.0[16.7 µM],.,.
CCOC(=O)Cn1c(S(=O)(=O)Cc2ccc(F)cc2)nc(-c2ccccc2)c1-c1ccccc1,.,.,9.3,-4.2,2.5,.
O=C(O)c1ccc(N/N=C/c2ccc3c(c2)OCO3)cc1,-19.4,4.2,-13.2,70.1*,-2.7,1.9
c1ccc2c(-c3cccc4nccn34)cncc2c1,8.7,-5.2,.,55.0*,1.4,-2.0
